Assay outcomes: PubChem, several laboratories
Shown are actives, neighbours in structure and some others; about 12% of the full set was active somewhere.
Rad51 HR inh: Rad51 (human) homologous recombination inhibition; hRad51 DNA strand exchange, fluorescence dequenching; 200,000 compounds, 0.085% hits; Q06609; inhibition, % at 10 µM;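 active means inhibition above 40% at the single screening dose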;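 further: 0% = DMSO control wells and 100% = blanks with heterologous ssDNA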
Target sequence (Q06609 whole entry, looked up): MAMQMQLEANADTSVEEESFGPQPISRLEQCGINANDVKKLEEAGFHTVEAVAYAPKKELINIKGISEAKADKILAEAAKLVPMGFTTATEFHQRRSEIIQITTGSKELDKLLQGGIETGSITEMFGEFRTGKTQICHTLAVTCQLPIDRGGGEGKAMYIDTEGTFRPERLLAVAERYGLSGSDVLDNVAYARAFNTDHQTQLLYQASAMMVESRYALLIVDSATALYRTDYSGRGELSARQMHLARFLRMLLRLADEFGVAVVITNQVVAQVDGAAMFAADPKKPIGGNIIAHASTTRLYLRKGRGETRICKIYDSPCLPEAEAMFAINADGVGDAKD
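material = hRad51 filaments on single-stranded DNA | reagent = Donor/quencher-labelled 47-bp dsDNA substrate | compound = 10 µM final, single point | schedule = strand-exchange reaction 15 min at room temperature | measured by = fluorescein emission 520 nm, excitation 485 nm | read-out basis = % inhibition versus plate control and blank means | benchmarks = plate controls and plate blanks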
CHOP inhibitor: inhibitors of CHOP induction in ER stress response; AID 2732; 220,000 compounds, 3.8% hits; CHO-K1 CHOP-promoter luciferase, tunicamycin-induced, 15-18 h; inhibition, % at 10 µM;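 active means compounds that reduced the stress-induced luciferase reporter signal by more than about 70% of percent inhibition, limit read from the data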;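 further: 0% = tunicamycin plus vehicle and 100% = wells without tunicamycin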
PKD1 inh: inhibitors of human PKD1 kinase; PKD1 kinase fluorescence polarization assay; inhibition, % (test concentration not listed); 200,000 compounds, 0.056% hits
Arbovirus anti: antivirals against arbovirus infection; AID 1251; 200,000 compounds, 0.37% hits; arbovirus infection cell-based antiviral screen; inhibition, % at 10 µM; in the data active means inhibition above about 30%
Wee1 stabilizer: blocks degradation of human Wee1 kinase. HeLa Luc-Wee1K328M stability, luciferase luminescence; 100% = proteasome inhibitor MG132 effect. reporter increase, % at 5 µM. AID 1321. P30291. 220,000 compounds, 1.2% hits;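 active means activation above the mean of all tested compounds plus 3 SD, set per screening run, cut at about 8.8% in these data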;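 further: cells exposed to compound for 20 h before luminescence read; 0% = DMSO alone and 100% = MG132 at 30 µM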
Lmaj promast: Leishmania major promastigote growth inhibition; Leishmania major promastigotes, resazurin fluorescence viability; inhibition, % at 10 µM; 200,000 compounds, 9% hits; AID 1063;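 further: promastigotes grown with compound for 44 hours at 28 °C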
The depositor's hits bear a star; . = no result shown. Unless noted, no stated cut-off is given here; in the data, active means inhibition above about 50%; inactive means the rest.

SMILES	Rad51 HR inh	CHOP inhibitor	PKD1 inh	Arbovirus anti	Wee1 stabilizer	Lmaj promast
O=CN1CCCN(Cc2nc(-c3cccc(Cl)c3)no2)CC1	-13.7	6.5	1.2	2.7	3.6	-3.2
CCOc1ccccc1NC(=O)CCN(c1ccc(C)cc1)S(=O)(=O)c1ccccc1	-3.0	21.6	-6.2	-4.6	2.0	81.4*
Cc1ccc(S(=O)(=O)NCCC(=O)Nc2ccc(Cl)c(Cl)c2)cc1	18.4	83.5*	0.9	7.2	1.2	11.7
CCCC(=O)Nc1sc(C)c(C)c1C#N	-0.3	7.0	-6.7	-6.0	1.8	-1.9
CCCC1CCc2c(c3ccccc3[nH]c2=O)O1 (stereo unspecified)	-5.5	75.6*	3.2	3.6	4.2	-2.1
Cc1ccc(C)c(Cn2c(C(=O)OC(C)C)cc3c2ccn3C)c1	4.5	73.2*	3.9	-0.5	-2.3	94.8*
CC(C)SCCCCOc1ccc2ccccc2c1	-4.4	-15.8	-17.4	10.2	-3.1	72.0*
Cc1c(Cl)cn2c(=O)cc(CN3CCN(c4ccc(F)cc4)CC3)nc2c1Cl	11.5	6.6	-0.2	5.1	-0.2	-6.5
CCOC(=O)N=Nc1c(O)n(CC(=O)OC)c2ccccc12	.	-0.4	-2.7	-1.0	-0.6	2.5
Cc1c(Br)c(C(=O)NNC(=O)c2ccc(C(C)(C)C)cc2)nn1C	10.2	-4.6	.	.	-1.0	.
C=CCSc1nc2c(sc3nc(C)cc(C)c32)c(=O)[nH]1	-4.2	0.7	2.8	65.0*	-0.1	0.5
O=C(O)CCCNC(=O)CCCn1nnc2ccccc2c1=O	.	4.5	.	.	1.9	.
CN(C)CCC(=O)c1cccc(Br)c1	-0.2	-1.3	-8.2	1.5	-2.5	52.5*
C=CCc1cc(Cl)ccc1OCCCNC(C)C	2.8	15.2	0.4	-29.6	-0.1	99.7*
CCCCCCOc1ccc(NC(=O)CC2C(=O)N(CC)C(=S)N2Cc2ccco2)cc1 (stereo unspecified)	-9.6	91.2*	9.7	-30.0	5.5	65.7*
Cc1cc(-c2ccccc2)n[nH]1	-1.7	7.2	-2.5	-1.5	-2.0	-3.7
S=c1[nH]nc(C2CCCCC2)n1/N=C/c1ccc(Br)s1	-4.9	94.9*	13.9	-4.4	3.2	-5.7
CC(C)c1nc(SCC(=O)N2CCCc3ccccc32)c2c(=O)n(C)c(=O)n(C)c2n1	-1.4	88.0*	-0.6	-36.1	0.8	51.2*
CCCCCC(=O)N1CCCCC1	-31.1	-6.7	.	.	-0.2	.
CCN(CC)CCNc1ncnc2c1[nH]c1ccc(OC)cc12	0.1	2.0	-0.1	-12.3	1.7	25.2
OCCN1CCN(c2cc(C(F)(F)F)nc3c(F)cccc23)CC1	-13.7	-15.5	.	.	2.8	.
COc1cccc(/C=N/NC(=O)C(=O)N/N=C/c2cccc(OC)c2O)c1O	.	37.9	5.4	-23.1	-2.3	36.0
Nc1ccc(S(=O)(=O)C(F)(F)F)cc1N	-6.0	14.0	6.0	8.0	6.5	3.4
Cn1c(SCCC#N)nnc1-c1ccc(F)cc1	1.5	15.3	-0.5	3.0	-1.7	-3.7
Cc1ccc(/C=C/C(=O)C2C(=O)c3ccccc3C2=O)cc1	-4.1	95.2*	-4.4	0.4	-0.5	2.5
SMILES	Rad51 HR inh	CHOP inhibitor	PKD1 inh	Arbovirus anti	Wee1 stabilizer	Lmaj promast
CCC(=O)Nc1cccc(C(=O)c2ccc(C)c(C)c2)c1	14.8	31.8	-2.7	2.1	0.3	-5.7
Cc1ccc(NS(=O)(=O)c2ccc(C(=O)NCC3CCCO3)cc2)cc1 (stereo unspecified)	7.1	23.6	-1.4	4.1	10.7*	-0.1
Cc1cc(C)cc(NC(=O)c2oc3ccccc3c2COc2ccccc2)c1	-3.8	13.4	-5.5	13.5	2.1	89.4*
COc1ccc(NC(=O)c2ccccc2NS(=O)(=O)c2ccc(C)cc2)c([N+](=O)[O-])c1	7.9	-8.5	-7.6	3.8	-2.6	0.2
CCOc1ccccc1C(=O)Nc1ccccc1-c1ccccc1	12.3	35.2	-6.4	-11.9	-3.5	72.6*
CCOC(=O)C1=C(C)N(CCCCCC(=O)O)C(=O)NC1c1ccccc1OC(=O)c1cccs1 (stereo unspecified)	4.0	-5.8	-6.2	2.6	0.6	-5.0
CC1CCCN(S(=O)(=O)c2ccc(S(=O)(=O)N3CCCN(Cc4ccccc4)C3)cc2)C1 (stereo unspecified)	-0.5	.	.	.	.	.
CCCC(=O)Nc1cc(-c2nnc(OC)c3ccccc23)ccc1N1CCCCC1	.	71.5*	5.0	9.7	1.1	40.1
Cc1ccc(-n2[nH]c(C)c(C=Nc3ccc4[nH]c(=O)[nH]c4c3)c2=O)cc1C	-3.7	81.3*	-16.9	-7.5	0.8	0.6
Cc1ccc(C(=O)c2cccc(N)c2)cc1C	-2.3	78.5*	-6.6	-12.4	-0.3	-5.1
COc1cc([N+](=O)[O-])ccc1NC(=O)CSc1nc2ccccc2n1-c1ccccc1	1.5	13.5	-11.7	-12.3	-0.3	91.7*
CC(C(=O)NC1CCCc2ccccc21)N1CCN(c2ccc(F)cc2)CC1 (stereo unspecified)	1.6	18.1	1.8	9.3	0.6	69.8*
CCCCNC(=S)N/N=C/c1ccc(C#N)cc1	5.8	11.6	-5.4	-4.2	0.9	-2.5
CCSc1nnc(NC(=O)[C@@H](NC(=O)c2ccccc2)C(C)C)s1	8.7	-13.3	-9.6	3.4	2.4	50.1*
Cc1ccc(S(=O)(=O)N(C(=O)c2ccco2)c2cc3sc(=O)oc3c3ccccc23)cc1	.	2.9	4.8	-29.5	-0.6	97.7*
COc1cccc2c1C(=O)c1c(O)c3c(c(O)c1C2=O)C[C@@](O)(C(=O)CO)C[C@@H]3O[C@H]1C[C@H](N)[C@@H](O)[C@H](C)O1	74.2*	.	.	.	.	.
COC(=O)[C@H](CCSC)NC(=O)Nc1cccc(Br)c1	-6.5	15.7	.	.	2.8	.
CC(=O)c1c(C)n(-c2ccccc2)c2ccc(OCC(O)CN3CCOCC3)cc12 (stereo unspecified)	4.4	15.5	-0.5	-8.4	0.5	5.5
COC(=O)C1CCN(c2ccc([N+](=O)[O-])cc2)CC1	17.1	12.2	-6.2	7.1	-1.1	-8.7
COc1ccc(CN2CCC(CO)(CCOc3ccccc3)CC2)c(OC)c1C	5.5	13.5	3.4	-25.1	4.2	42.8
COCCOC(=O)C1=C(C)NC(C)=C(C(=O)OC(C)C)C1c1cccc([N+](=O)[O-])c1 (stereo unspecified)	-2.4	29.1	-9.5	4.7	-1.0	66.2*
COc1ccc(C(=O)O)cc1NC(=S)NC(=O)c1ccc(-c2ccc(Cl)cc2)o1	-61.0	-6.8	-2.4	50.4*	-1.1	-5.5
COc1ccc(Cn2nnnc2C(c2ccc(N(C)C)cc2)N2CCC(C(N)=O)CC2)cc1 (stereo unspecified)	10.7	16.5	-2.1	3.8	-2.2	1.0
CN1CCC(N(C)CC(=O)Nc2ccc3c(c2)OC(F)(F)O3)CC1	-10.7	4.7	.	.	-0.7	.
CC(C)OCCCNC(=O)C(NS(=O)(=O)c1ccc2c(c1)c(=O)n(C)c(=O)n2C)c1ccccc1 (stereo unspecified)	4.6	4.0	-5.8	-5.6	-1.6	-0.2
